A selection: hits, their analogues and other compounds. The true share with any hit is near 3.8%.
Measles CPE: protection of cells from measles virus; AID 841; protection (pct of control), % at 4 µM; 140,000 compounds, 1.5% hits; Measles virus-infected cells, CPE protection, absorbance; in the data active = protection mostly above about 24%, no sharp cut-off; inactive = mostly below about 26%
Yeast life ext: extends the lifespan of yeast; 130,000 compounds, 0.68% hits; S. cerevisiae growth with nicotinamide, OD615; deaD strain in restrictive glucose medium; inhibition of the nicotinamide effect, % at 10 µM;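 active = inhibition above a set limit, placed 3 SD over the median of all compounds, cut at about 26% in these data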;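 note: 0% = nicotinamide-treated wells and 100% = cells grown without nicotinamide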
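assay system = DeaD-strain S. cerevisiae | measured by = absorbance at 615 nm | probe or stimulus = nicotinamide 1.5 mM | buffer or medium = CSMM-D glucose medium, restrictive | times = 48 h at 30 °C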
RAM network inh: yeast RAM network inhibition | S. cerevisiae dse1pr::URA3 reporter, 5-FOA growth OD615, 2 d; analog-sensitive cbk1-as2 kinase mutant strain | inhibition, % at 50 µM | 190,000 compounds, 1.8% hits | AID 868;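 active = inhibition above a set limit, 3 SD over mean compound inhibition, cut at about 8.4% in these data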;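 note: 0% = DMSO-only wells with no growth and 100% = 10 µM 1-NA-PP1 full growth; inhibition rescues growth on 5-FOA so higher OD means more RAM inhibition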
BB579 growth dn: chemicals that inhibit yeast BB579 growth in restrictive medium (lifespan-shortening candidates). inhibition, % at 10 µM. S. cerevisiae BB579 growth, OD615, 48 h. 140,000 compounds, 0.51% hits;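 active = inhibition above a set limit, 3 SD over the mean compound inhibition, cut at about 44% in these data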
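test system = yeast BB579 (DeaD) | buffer or medium = restrictive CSMM-D medium | doses = single compound dose of 10 µM, 0.25% DMSO final | times = 4 h preincubation and 48 h exposure at 30 °C | technique = culture absorbance at 615 nm | benchmarks = amphotericin B 10 µg/mL, positive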
* = called active by the depositor; . = no result given.

SMILES	Measles CPE	Yeast life ext	RAM network inh	BB579 growth dn
COc1cccc(/C=N/N2CCN(c3ccccc3OC)CC2)c1	49*	-6	2	-8
CCOC(=O)CCCNC(=O)COc1ccccc1C#N	5	66*	2	-11
Cc1cc(S(=O)(=O)N(Cc2ccccc2)Cc2ccc(N(C)C)cc2)ccc1-n1cnnn1	17	-4	0	-43
COc1ccc(CC(=O)NCCC(C)C)cc1S(=O)(=O)N1CCOCC1	.	.	-1	.
Cc1nc(SCc2ccccc2F)c2cnn(-c3ccccc3)c2n1	.	.	11*	.
CC(C)NC(=O)C1CCCN(c2nnc(-n3cccc3)s2)C1 (stereo not drawn)	3	4	1	-6
CCOC(=O)c1cnc(SC)nc1Oc1cccc(NC(=O)c2ccc(Cl)cc2)c1	1	8	7	-35
CCOC(=O)c1sc2ccccc2c1OC(=O)c1ccccc1OC	9	16	10*	-26
CCOc1[nH]n(-c2ccc(Cl)cc2)c(=O)c1C=Nc1ccc(Cl)cc1	19	-18	5	-49
Cc1occc1-c1nnc(SCC(=O)N2CCCCC2)o1	.	.	-1	.
COc1ccc(-n2c(C(C)(C)C)csc2=Nc2c(C)n(C)n(-c3ccccc3)c2=O)cc1	13	6	1	-25
CCOC(=O)N1CCC(N2C(=O)c3ccccc3C2Nc2ccccc2)CC1 (stereo not drawn)	4	-8	2	3
Cc1cc(F)ccc1NCC(=O)Nc1ccccc1Br	50*	-6	-2	0
Cc1ccc(C(=O)/C=C/c2ccc(Br)cc2)o1	10	-4	2	-45
C=CCn1c(COc2ccccc2)nnc1SCC(=O)Nc1ccc2c(c1)OCCO2	3	-2	4	-16
C(#CCN1CCCC1)CC(c1ccccc1)c1ccccc1	.	.	2	.
COc1ccc(-c2ccc(=O)n(Cc3cc(=O)n4ccccc4n3)n2)cc1	32*	-8	0	-14
O=S(=O)(c1ccc(Cl)cc1)N1CCN=C1SCc1ccc(Cl)c(Cl)c1	5	6	6	-30
CCn1ccnc1[C@@H]1C[C@H]2CN(c3ccccc3OC)C(=O)[C@]23CCCN13	.	.	1	.
Cc1nc(SCC(=O)Nc2c(C)nn(C)c2C)c2cnn(-c3ccccc3)c2n1	48*	-10	0	-18
CC(=O)OCC1=C(C(=O)O)N2C(=O)C(NC(=O)c3ccc(COc4cccc(Cl)c4Cl)o3)C2SC1 (stereo not drawn)	.	.	0	.
O=[N+]([O-])c1cccc2c(N3CCCC3)ccnc12	.	.	1	.
CNC(=O)OCc1cccc(COC(=O)NC)n1	46*	-4	3	-19
CCOc1ccc2c(c1)c(N=Nc1cccc(C(=O)O)c1)c(O)n2C	5	6	10*	-48
CCOC(=O)c1cccc(NC(=O)CSc2nc(N)cc(N)n2)c1	31*	-8	2	-18
SMILES	Measles CPE	Yeast life ext	RAM network inh	BB579 growth dn
O=C(CO/N=C/c1ccc(OC(F)F)cc1)NC1CCCCCC1	.	.	0	.
COc1ccc(NC(=O)COC(=O)c2cc(SC)ccc2Cl)c(OC)c1	7	-2	6	-2
O=C(CN1C(=O)CCC1=O)c1ccc(-c2ccccc2)cc1	33*	-4	1	-31
COc1ccccc1NS(=O)(=O)c1ccc(N/N=C/c2c(C)nn(-c3ccccc3)c2N2CCCC2)c([N+](=O)[O-])c1	10	2	9.6*	-45
O=C(NCCc1ccccc1)c1ccc(-c2ccccc2Cl)o1	4	-3	8.6*	-41
CC(=O)Nc1ccc(S(=O)(=O)NNC(=O)COc2cccc(C)c2)cc1	1	-12	4	-22
O=C(Cc1ccccc1)Nc1c2c(nn1-c1cccc(Cl)c1)CS(=O)(=O)C2	8	-4	2	-12
O=C(c1ccc(Br)o1)N1CCN(C/C=C/c2ccccc2)CC1	119*	-2	2	-32
CC1CCCN(CCOc2ccc3ccccc3c2Br)C1 (stereo not drawn)	.	.	-1	.
CCOC(=O)C1=C(NC(=S)NC(=O)c2ccccc2)c2ccccc2CC1(C)CC (stereo not drawn)	25	6	11*	-41
Cn1c(SCC(=O)NCc2cccs2)nnc1-c1ccc(O)cc1	.	.	0	.
CC1(c2ccc(Cl)cc2)NC(=O)CS1 (stereo not drawn)	.	.	1	.
Cc1ccc(-n2c(O)c(C=Nc3ccc4c(c3)OCO4)c3ccccc3c2=O)cc1C	6	-14	10*	-58
Cc1c(NC(=O)C(C)N(c2ccccc2)S(C)(=O)=O)c(=O)n(-c2ccccc2)n1C (stereo not drawn)	.	.	1	.
O=c1c2ccccc2nc(SCc2ccccc2)n1Cc1ccco1	14	0	7	-65
O=C(c1ccco1)N(Cc1cccc([N+](=O)[O-])c1)c1ccc(Br)cc1	.	.	9.3*	.
CCSc1ccccc1C(=O)N=C1NC(=O)CC2C(=O)NCCN12 (stereo not drawn)	.	.	2	.
CCCC(C)NC(=S)Nc1cc(C)cc(C)c1 (stereo not drawn)	.	.	0	.
Cc1ccc(C2OC34CCCCCC3C(C#N)(C(=N)O4)C2(C#N)C#N)cc1 (stereo not drawn)	52*	-2	1	5
CCOC(=O)C1=C(N)Oc2c(oc(CO)cc2=O)C1c1ccccc1 (stereo not drawn)	.	.	1	.
COc1ccccc1CNc1nc(S(=O)(=O)c2ccccc2)c(Cl)s1	7	-3	9.8*	-59
COc1ccc(Nc2nc(N3CCCC3)c3ccccc3n2)cc1	63*	-5	0	0
COCCCNC(=O)CS(=O)Cc1nc(-c2cccc(OC)c2)oc1C (stereo not drawn)	39*	-4	0	-15
Cc1cc(C)n(CCc2nc(-c3ccc(-c4ccccc4)cc3)cs2)n1	18	1	8.7*	-45
CC(=O)Nc1ccc(-c2nnc(SCc3c(C)cc(C)cc3C)n2C)cc1	10	-3	8.5*	-3
SMILES	Measles CPE	Yeast life ext	RAM network inh	BB579 growth dn
Cc1cc(S(=O)(=O)NCc2ccccc2)ccc1OCC(=O)Nc1cccc([N+](=O)[O-])c1	4	-1	11*	-11
O=C(CSC(=S)N1CCOCC1)N1N=CCC1c1ccccc1 (stereo not drawn)	35*	-6	0	26
CCCc1ccc(-c2cc(C(=O)Nc3ccc([N+](=O)[O-])cn3)c3ccccc3n2)cc1	17	-1	3	-12
COc1cccc(N(C(=O)CCl)C(C(=O)NCCc2ccccc2)c2cccs2)c1 (stereo not drawn)	1	5	9.2*	-32
Oc1ccc2ccccc2c1C=NC1CCCCC1	.	.	1	.
O=C(Nc1ccc(Cl)c(Cl)c1)N1CCC(N2CCCCC2)CC1	61*	-9	0	-28
Cc1ccc(NC(=O)c2ccc(CSc3ccccn3)cc2)cc1	6	-12	8.4*	-27
CCOC(=O)C1(Cc2ccc(Cl)cc2)CCN(C(=O)c2cc(C)nc(C)n2)CC1	.	.	1	.
C/[N+]([O-])=C\C1C(=O)CC(C)(C)CC1=O	.	.	2	.
COc1ccc(CCNC(=O)CN2CCC(C)CC2)cc1OC	32*	14	3	-20
Cc1ccc(N2CC(C(=O)Nc3c(C)n(C)n(-c4ccccc4)c3=O)CC2=O)cc1 (stereo not drawn)	.	.	3	.

Screening data: PubChem BioAssay, several laboratories
